Measurements taken from ChEMBL document CHEMBL3232988, “Design, synthesis and biological evaluation of a series of pyrano chalcone derivatives containing indole moiety as novel anti-tubulin agents” (Bioorg Med Chem, 2014).

System: HepG2
Assay: Antiproliferative activity against human HepG2 cells after 24 hrs by MTT assay
Format: functional, cell-based
Conditions: HepG2, 24 h
Method in brief: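 Seeded at 1 × 10⁴ cells per well, incubated 24 h before treatment. MTT (20 µL of 5 mg/mL in PBS) added per well and incubated until purple precipitate appeared. Medium removed, precipitate dissolved in 150 µL DMSO, shaken 10 min, absorbance read at 570 nm. Growth expressed as percentage of untreated control.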

IC50 [nM] | Compound
8850 | COc1ccc(C(=O)/C=C/c2ccc3ccn(C)c3c2)c2c1C=CC(C)(C)O2
750 | CCOc1ccc(C(=O)/C=C/c2ccc3c(ccn3C)c2)c2c1C=CC(C)(C)O2
> 10000 | COc1ccc(C(=O)/C=C/c2cccc3ccn(Cc4cccc(Cl)c4)c23)c2c1C=CC(C)(C)O2
> 10000 | COc1ccc(C(=O)/C=C/c2cccc3c2ccn3Cc2cccc(Cl)c2)c2c1C=CC(C)(C)O2
> 10000 | CCn1ccc2cccc(/C=C/C(=O)c3ccc(OC)c4c3OC(C)(C)C=C4)c21
1940 | COc1ccc(C(=O)/C=C/c2cn(Cc3ccccc3Cl)c3ccccc23)c2c1C=CC(C)(C)O2
2130 | COc1ccc(C(=O)/C=C/c2cn(Cc3cccc(Cl)c3)c3ccccc23)c2c1C=CC(C)(C)O2
> 10000 | COc1ccc(C(=O)/C=C/c2cn(CC(C)C)c3ccccc23)c2c1C=CC(C)(C)O2
1550 | Cn1ccc2cc(/C=C/C(=O)c3ccc(OS(=O)(=O)c4cccc(C(F)(F)F)c4)c4c3OC(C)(C)C=C4)ccc21
970 | CC(C)COc1ccc(C(=O)/C=C/c2ccc3c(ccn3C)c2)c2c1C=CC(C)(C)O2
1380 | COc1ccc(C(=O)/C=C/c2cn(Cc3cccc(Br)c3)c3ccccc23)c2c1C=CC(C)(C)O2
1780 | COc1ccc(C(=O)/C=C/c2cn(Cc3ccccc3)c3ccccc23)c2c1C=CC(C)(C)O2
2750 | COc1ccc(C(=O)/C=C/c2cn(Cc3ccccc3F)c3ccccc23)c2c1C=CC(C)(C)O2
> 10000 | COc1ccc(C(=O)/C=C/c2cn(Cc3ccccc3C(F)(F)F)c3ccccc23)c2c1C=CC(C)(C)O2
520 | CC(=O)Oc1ccc(C(=O)/C=C/c2ccc3c(ccn3C)c2)c2c1C=CC(C)(C)O2
860 | Cc1ccc(S(=O)(=O)Oc2ccc(C(=O)/C=C/c3ccc4c(ccn4C)c3)c3c2C=CC(C)(C)O3)cc1
690 | Cn1ccc2cc(/C=C/C(=O)c3ccc(OS(=O)(=O)c4cc(F)cc(F)c4)c4c3OC(C)(C)C=C4)ccc21
620 | Cn1ccc2cc(/C=C/C(=O)c3ccc(OS(=O)(=O)c4ccc(Br)cc4C(F)(F)F)c4c3OC(C)(C)C=C4)ccc21
1530 | Cn1ccc2cc(/C=C/C(=O)c3ccc(OS(=O)(=O)c4c(F)c(F)c(F)c(F)c4F)c4c3OC(C)(C)C=C4)ccc21

IC50 [nM] | Compound
2750 | COc1ccc(C(=O)/C=C/c2cccc3c2ccn3C)c2c1C=CC(C)(C)O2
3090 | COc1ccc(C(=O)/C=C/c2cn(Cc3cccc(F)c3)c3ccccc23)c2c1C=CC(C)(C)O2
7620 | COc1ccc(C(=O)/C=C/c2cccc3cc[nH]c23)c2c1C=CC(C)(C)O2
2180 | COc1ccc(C(=O)/C=C/c2cn(Cc3cccc(C(F)(F)F)c3)c3ccccc23)c2c1C=CC(C)(C)O2
> 10000 | COc1ccc(C(=O)/C=C/c2cn(Cc3ccc(F)cc3)c3ccccc23)c2c1C=CC(C)(C)O2
> 10000 | COc1ccc(C(=O)/C=C/c2cn(Cc3ccccc3Br)c3ccccc23)c2c1C=CC(C)(C)O2
> 10000 | COc1ccc(C(=O)/C=C/c2cn(Cc3ccc(Br)cc3)c3ccccc23)c2c1C=CC(C)(C)O2
370 | CC(C)C(=O)Oc1ccc(C(=O)/C=C/c2ccc3c(ccn3C)c2)c2c1C=CC(C)(C)O2
780 | CC(C)Oc1ccc(C(=O)/C=C/c2ccc3c(ccn3C)c2)c2c1C=CC(C)(C)O2
750 | COc1cccc(S(=O)(=O)Oc2ccc(C(=O)/C=C/c3ccc4c(ccn4C)c3)c3c2C=CC(C)(C)O3)c1
8380 | COc1ccc(C(=O)/C=C/c2cccc3[nH]ccc23)c2c1C=CC(C)(C)O2
> 10000 | COc1ccc(C(=O)/C=C/c2cccc3c2ccn3Cc2cccc(F)c2)c2c1C=CC(C)(C)O2
1060 | COc1ccc(C(=O)/C=C/c2ccc3[nH]ccc3c2)c2c1C=CC(C)(C)O2
670 | CCCCCOc1ccc(C(=O)/C=C/c2ccc3c(ccn3C)c2)c2c1C=CC(C)(C)O2
460 | CCCOc1ccc(C(=O)/C=C/c2ccc3c(ccn3C)c2)c2c1C=CC(C)(C)O2
4450 | COc1ccc(C(=O)/C=C/c2ccc3c(ccn3CCN3CCCCC3)c2)c2c1C=CC(C)(C)O2
840 | COc1ccc(C(=O)/C=C/c2ccc3c(ccn3C)c2)c2c1C=CC(C)(C)O2
> 10000 | COc1ccc(C(=O)/C=C/c2cn(Cc3ccc(Cl)cc3)c3ccccc23)c2c1C=CC(C)(C)O2
> 10000 | CCn1ccc2ccc(/C=C/C(=O)c3ccc(OC)c4c3OC(C)(C)C=C4)cc21

IC50 [nM] | Compound
> 10000 | COc1ccc(C(=O)/C=C/c2ccc3ccn(Cc4cccc(Br)c4)c3c2)c2c1C=CC(C)(C)O2
2230 | COc1ccc(C(=O)/C=C/c2cn(C)c3ccccc23)c2c1C=CC(C)(C)O2
920 | CCCCC(=O)Oc1ccc(C(=O)/C=C/c2ccc3c(ccn3C)c2)c2c1C=CC(C)(C)O2
630 | CCCCOc1ccc(C(=O)/C=C/c2ccc3c(ccn3C)c2)c2c1C=CC(C)(C)O2
5540 | CCn1ccc2c(/C=C/C(=O)c3ccc(OC)c4c3OC(C)(C)C=C4)cccc21
> 10000 | COc1ccc(C(=O)/C=C/c2ccc3ccn(Cc4cccc(Cl)c4)c3c2)c2c1C=CC(C)(C)O2
4700 | COCn1cc(/C=C/C(=O)c2ccc(OC)c3c2OC(C)(C)C=C3)c2ccccc21
570 | COc1cc([N+](=O)[O-])ccc1S(=O)(=O)Oc1ccc(C(=O)/C=C/c2ccc3c(ccn3C)c2)c2c1C=CC(C)(C)O2
> 10000 | COc1ccc(C(=O)/C=C/c2ccc3ccn(Cc4cccc(F)c4)c3c2)c2c1C=CC(C)(C)O2
> 10000 | COc1ccc(C(=O)/C=C/c2cccc3ccn(Cc4cccc(Br)c4)c23)c2c1C=CC(C)(C)O2
> 10000 | COc1ccc(C(=O)/C=C/c2cccc3ccn(Cc4cccc(F)c4)c23)c2c1C=CC(C)(C)O2
> 10000 | COc1ccc(C(=O)/C=C/c2cccc3c2ccn3Cc2cccc(Br)c2)c2c1C=CC(C)(C)O2
4950 | COc1ccc(C(=O)/C=C/c2ccc3cc[nH]c3c2)c2c1C=CC(C)(C)O2
3010 | CCn1cc(/C=C/C(=O)c2ccc(OC)c3c2OC(C)(C)C=C3)c2ccccc21
> 10000 | COc1ccc(C(=O)/C=C/c2cccc3ccn(C)c23)c2c1C=CC(C)(C)O2
3460 | COc1ccc(C(=O)/C=C/c2cn(Cc3ccc(C(F)(F)F)cc3)c3ccccc23)c2c1C=CC(C)(C)O2
2810 | COc1ccc(C(=O)/C=C/c2cn(CC=C(C)C)c3ccccc23)c2c1C=CC(C)(C)O2
1870 | CC(C)c1ccc(S(=O)(=O)Oc2ccc(C(=O)/C=C/c3ccc4c(ccn4C)c3)c3c2C=CC(C)(C)O3)cc1
3230 | COc1ccc(C(=O)/C=C/c2cn(CCN3CCOCC3)c3ccccc23)c2c1C=CC(C)(C)O2
